Measurements from ChEMBL document CHEMBL1955770, “Inhibition of S/G2 phase CDK4 reduces mitotic fidelity” (J Biol Chem, 2006).

Key:
[1] = target: Mitogen-activated protein kinase 11 (Homo sapiens) (UniProt Q15759); assay: Inhibition of p38-beta at 1 uM
[2] = target: Mitogen-activated protein kinase kinase kinase 4 (Homo sapiens) (UniProt Q9Y6R4); assay: Inhibition of MAP3K4 at 1 uM
[3] = target: Dual specificity protein kinase CLK3 (Homo sapiens) (UniProt P49761); assay: Inhibition of CLK3 at 1 uM
[4] = target: Tyrosine-protein kinase FRK (Homo sapiens) (UniProt P42685); assay: Inhibition of FRK at 1 uM
[5] = target: cAMP-dependent protein kinase catalytic subunit alpha (Homo sapiens) (UniProt P17612); assay: Inhibition of PKA catalytic subunit alpha at 1 uM
[6] = target: Casein kinase I isoform gamma-2 (Homo sapiens) (UniProt P78368); assay: Inhibition of CSNK1G2 at 1 uM
[7] = target: Membrane-associated tyrosine- and threonine-specific cdc2-inhibitory kinase (Homo sapiens) (UniProt Q99640); assay: Inhibition of PKMYT1 at 1 uM
[8] = target: Serine/threonine-protein kinase PAK 3 (Homo sapiens) (UniProt O75914); assay: Inhibition of PAK3 at 1 uM
[9] = target: Calcium/calmodulin-dependent protein kinase type II subunit delta (Homo sapiens) (UniProt Q13557); assay: Inhibition of CAMK2D at 1 uM
Outline: (§1)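 Competition binding screen across a kinase panel with compound at 1 μM. Read-out is % competition. Kinases not hit at this concentration were scored '<50'. No Kd was determined for hits.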

[10] = target: Mitogen-activated protein kinase 8 (Homo sapiens) (UniProt P45983); assay: Inhibition of JNK1 at 1 uM
[11] = target: Tyrosine-protein kinase BTK (Homo sapiens) (UniProt Q06187); assay: Inhibition of BTK at 1 uM; outline: as §1
[12] = target: Platelet-derived growth factor receptor beta (Homo sapiens) (UniProt P09619); assay: Inhibition of PDGFRB at 1 uM
[13] = target: Serine/threonine-protein kinase B-raf (Homo sapiens) (UniProt P15056); assay: Inhibition of BRAF at 1 uM; outline: as §1
[14] = target: Phosphorylase b kinase gamma catalytic chain, liver/testis isoform (Homo sapiens) (UniProt P15735); assay: Inhibition of PHKG2 at 1 uM
[15] = target: Protein-tyrosine kinase 6 (Homo sapiens) (UniProt Q13882); assay: Inhibition of PTK6 at 1 uM
[16] = target: STE20-like serine/threonine-protein kinase (Homo sapiens) (UniProt Q9H2G2); assay: Inhibition of SLK at 1 uM
[17] = target: Fibroblast growth factor receptor 3 (Homo sapiens) (UniProt P22607); assay: Inhibition of FGFR3 at 1 uM
[18] = target: High affinity nerve growth factor receptor (Homo sapiens) (UniProt P04629); assay: Inhibition of TRKA at 1 uM
[19] = target: Cyclin-G-associated kinase (Homo sapiens) (UniProt O14976); assay: Inhibition of GAK at 1 uM
[20] = target: Activated CDC42 kinase 1 (Homo sapiens) (UniProt Q07912); assay: Inhibition of ACK1 at 1 uM; outline: as §1
[21] = target: Mitogen-activated protein kinase 14 (Homo sapiens) (UniProt Q16539); assay: Inhibition of p38-alpha at 1 uM
[22] = target: Calcium/calmodulin-dependent protein kinase type II subunit beta (Homo sapiens) (UniProt Q13554); assay: Inhibition of CAMK2B at 1 uM; outline: as §1
[23] = target: Insulin-like growth factor 1 receptor (Homo sapiens, UniProt P08069); assay: Inhibition of IGF1R at 1 uM
[24] = target: Ephrin type-A receptor 2 (Homo sapiens) (UniProt P29317); assay: Inhibition of EPHA2 at 1 uM
[25] = target: Casein kinase I isoform epsilon (Homo sapiens) (UniProt P49674); assay: Inhibition of CSNK1E at 1 uM
[26] = target: Tyrosine-protein kinase Fer (Homo sapiens) (UniProt P16591); assay: Inhibition of FER at 1 uM
[27] = target: Platelet-derived growth factor receptor alpha (Homo sapiens) (UniProt P16234); assay: Inhibition of PDGFRA at 1 uM
[28] = target: RAF proto-oncogene serine/threonine-protein kinase (Homo sapiens) (UniProt P04049); assay: Inhibition of RAF1 at 1 uM

Sequence of Mitogen-activated protein kinase 14 (Homo sapiens) (Q16539 whole entry): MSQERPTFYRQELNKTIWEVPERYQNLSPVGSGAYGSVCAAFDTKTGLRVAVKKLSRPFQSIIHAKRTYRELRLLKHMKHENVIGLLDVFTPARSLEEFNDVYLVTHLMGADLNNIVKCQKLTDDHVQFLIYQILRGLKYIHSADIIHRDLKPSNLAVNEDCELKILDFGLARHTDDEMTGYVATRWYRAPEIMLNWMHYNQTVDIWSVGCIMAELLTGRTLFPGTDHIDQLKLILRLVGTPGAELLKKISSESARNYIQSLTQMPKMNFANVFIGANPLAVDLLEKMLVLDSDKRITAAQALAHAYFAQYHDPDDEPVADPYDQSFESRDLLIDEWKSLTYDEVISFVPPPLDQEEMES
Sequence of Cyclin-G-associated kinase (Homo sapiens) (O14976 whole entry): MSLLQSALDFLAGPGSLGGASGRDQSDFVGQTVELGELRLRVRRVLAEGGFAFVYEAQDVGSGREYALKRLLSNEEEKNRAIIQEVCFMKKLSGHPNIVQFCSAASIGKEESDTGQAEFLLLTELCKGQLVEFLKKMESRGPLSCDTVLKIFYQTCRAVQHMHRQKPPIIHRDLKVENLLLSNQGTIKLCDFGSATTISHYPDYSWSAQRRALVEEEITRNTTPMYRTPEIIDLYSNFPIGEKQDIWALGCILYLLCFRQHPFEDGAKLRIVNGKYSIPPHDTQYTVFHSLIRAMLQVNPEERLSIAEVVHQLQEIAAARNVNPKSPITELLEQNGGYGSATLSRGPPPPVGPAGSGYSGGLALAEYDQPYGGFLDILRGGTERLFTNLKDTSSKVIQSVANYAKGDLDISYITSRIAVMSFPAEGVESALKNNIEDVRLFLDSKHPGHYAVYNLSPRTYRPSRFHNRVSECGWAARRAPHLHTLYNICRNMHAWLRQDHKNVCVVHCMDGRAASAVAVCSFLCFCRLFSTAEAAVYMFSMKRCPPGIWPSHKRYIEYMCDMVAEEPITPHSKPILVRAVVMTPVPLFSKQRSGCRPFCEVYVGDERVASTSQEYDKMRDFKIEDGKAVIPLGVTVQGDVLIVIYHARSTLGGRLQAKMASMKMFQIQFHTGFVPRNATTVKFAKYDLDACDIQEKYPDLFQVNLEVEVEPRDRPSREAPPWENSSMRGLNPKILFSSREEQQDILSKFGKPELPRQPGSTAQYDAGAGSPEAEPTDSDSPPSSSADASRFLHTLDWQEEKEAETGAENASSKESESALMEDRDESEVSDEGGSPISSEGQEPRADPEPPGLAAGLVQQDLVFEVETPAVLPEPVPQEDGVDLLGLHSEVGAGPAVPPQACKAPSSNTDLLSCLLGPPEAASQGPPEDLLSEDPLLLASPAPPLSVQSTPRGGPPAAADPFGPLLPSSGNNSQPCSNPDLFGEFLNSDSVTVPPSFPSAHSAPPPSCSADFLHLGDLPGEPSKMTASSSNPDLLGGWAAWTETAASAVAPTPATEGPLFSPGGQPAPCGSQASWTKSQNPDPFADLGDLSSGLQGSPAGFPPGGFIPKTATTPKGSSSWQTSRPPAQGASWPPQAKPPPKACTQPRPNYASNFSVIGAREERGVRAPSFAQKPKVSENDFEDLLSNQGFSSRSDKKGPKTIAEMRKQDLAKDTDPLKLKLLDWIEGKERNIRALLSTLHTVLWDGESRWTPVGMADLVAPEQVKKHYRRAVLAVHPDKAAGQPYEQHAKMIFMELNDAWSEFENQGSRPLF
Sequence of Dual specificity protein kinase CLK3 (Homo sapiens) (P49761 whole entry, looked up): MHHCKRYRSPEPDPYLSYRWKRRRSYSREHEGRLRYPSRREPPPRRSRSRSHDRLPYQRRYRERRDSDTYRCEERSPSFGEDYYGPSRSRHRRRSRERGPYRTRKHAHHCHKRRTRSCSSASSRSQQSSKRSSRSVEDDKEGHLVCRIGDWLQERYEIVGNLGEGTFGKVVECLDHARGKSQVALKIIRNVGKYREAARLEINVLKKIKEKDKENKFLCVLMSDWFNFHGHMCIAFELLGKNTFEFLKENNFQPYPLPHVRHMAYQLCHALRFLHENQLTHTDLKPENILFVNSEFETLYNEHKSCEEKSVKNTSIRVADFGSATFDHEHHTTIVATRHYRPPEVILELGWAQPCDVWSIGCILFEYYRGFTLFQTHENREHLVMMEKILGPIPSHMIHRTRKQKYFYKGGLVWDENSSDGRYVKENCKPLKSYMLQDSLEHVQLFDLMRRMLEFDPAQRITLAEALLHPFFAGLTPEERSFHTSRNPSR
Sequence of Ephrin type-A receptor 2 (Homo sapiens) (P29317 whole entry, canonical isoform): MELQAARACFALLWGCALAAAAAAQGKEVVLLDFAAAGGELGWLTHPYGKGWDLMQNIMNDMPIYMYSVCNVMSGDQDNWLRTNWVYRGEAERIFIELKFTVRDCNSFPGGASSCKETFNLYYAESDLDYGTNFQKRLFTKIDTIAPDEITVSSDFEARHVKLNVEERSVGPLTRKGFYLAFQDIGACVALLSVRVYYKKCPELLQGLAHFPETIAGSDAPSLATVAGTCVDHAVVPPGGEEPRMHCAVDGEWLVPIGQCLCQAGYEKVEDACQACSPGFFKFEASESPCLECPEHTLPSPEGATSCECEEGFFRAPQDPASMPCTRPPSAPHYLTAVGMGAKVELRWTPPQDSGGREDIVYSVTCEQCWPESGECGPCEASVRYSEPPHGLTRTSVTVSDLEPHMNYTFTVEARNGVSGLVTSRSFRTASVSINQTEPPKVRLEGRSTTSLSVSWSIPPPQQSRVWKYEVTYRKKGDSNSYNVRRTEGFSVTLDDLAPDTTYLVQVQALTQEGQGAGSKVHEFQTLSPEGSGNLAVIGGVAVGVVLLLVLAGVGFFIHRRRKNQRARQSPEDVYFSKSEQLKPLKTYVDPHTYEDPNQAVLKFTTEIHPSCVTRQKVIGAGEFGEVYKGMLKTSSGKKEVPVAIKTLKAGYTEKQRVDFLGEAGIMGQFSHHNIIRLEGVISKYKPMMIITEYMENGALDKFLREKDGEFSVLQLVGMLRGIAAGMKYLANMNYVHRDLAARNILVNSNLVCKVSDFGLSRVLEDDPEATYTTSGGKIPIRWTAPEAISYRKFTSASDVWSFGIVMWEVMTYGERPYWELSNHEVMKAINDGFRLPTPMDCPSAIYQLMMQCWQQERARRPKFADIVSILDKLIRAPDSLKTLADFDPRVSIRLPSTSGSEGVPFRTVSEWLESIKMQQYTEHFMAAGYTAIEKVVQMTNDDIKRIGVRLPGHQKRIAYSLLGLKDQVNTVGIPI
Sequence of Tyrosine-protein kinase Fer (Homo sapiens) (P16591 whole entry, looked up): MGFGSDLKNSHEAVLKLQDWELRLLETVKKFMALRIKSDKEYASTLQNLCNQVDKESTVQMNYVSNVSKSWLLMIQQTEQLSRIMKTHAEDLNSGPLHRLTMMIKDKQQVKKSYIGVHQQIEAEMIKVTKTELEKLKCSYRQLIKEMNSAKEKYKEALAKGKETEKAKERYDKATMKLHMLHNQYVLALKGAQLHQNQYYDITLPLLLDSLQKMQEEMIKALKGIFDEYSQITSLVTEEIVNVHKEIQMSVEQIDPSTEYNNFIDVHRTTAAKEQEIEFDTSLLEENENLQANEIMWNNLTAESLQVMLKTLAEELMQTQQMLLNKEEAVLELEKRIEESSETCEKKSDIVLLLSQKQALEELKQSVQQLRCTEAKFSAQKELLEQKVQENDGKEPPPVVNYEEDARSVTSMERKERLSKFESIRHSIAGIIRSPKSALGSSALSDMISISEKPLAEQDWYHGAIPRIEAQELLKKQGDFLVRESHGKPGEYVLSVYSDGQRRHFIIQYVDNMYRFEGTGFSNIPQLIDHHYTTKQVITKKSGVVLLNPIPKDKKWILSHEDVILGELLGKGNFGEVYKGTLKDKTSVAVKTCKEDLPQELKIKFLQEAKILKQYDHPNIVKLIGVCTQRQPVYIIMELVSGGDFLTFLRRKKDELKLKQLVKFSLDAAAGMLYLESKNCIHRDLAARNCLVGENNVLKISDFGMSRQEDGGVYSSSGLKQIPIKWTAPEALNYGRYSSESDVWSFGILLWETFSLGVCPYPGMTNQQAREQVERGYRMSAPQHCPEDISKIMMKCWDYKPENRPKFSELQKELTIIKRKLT
Sequence of Mitogen-activated protein kinase 11 (Homo sapiens) (Q15759 whole entry): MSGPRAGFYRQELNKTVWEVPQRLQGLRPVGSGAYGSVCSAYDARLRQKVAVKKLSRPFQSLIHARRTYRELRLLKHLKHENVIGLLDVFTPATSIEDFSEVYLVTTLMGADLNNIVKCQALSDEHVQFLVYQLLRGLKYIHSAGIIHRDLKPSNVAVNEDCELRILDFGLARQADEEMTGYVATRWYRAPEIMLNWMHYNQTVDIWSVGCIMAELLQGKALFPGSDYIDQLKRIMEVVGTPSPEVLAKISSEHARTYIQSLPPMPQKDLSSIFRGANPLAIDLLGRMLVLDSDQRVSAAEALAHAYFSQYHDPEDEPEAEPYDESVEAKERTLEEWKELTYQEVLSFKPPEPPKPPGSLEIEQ
Sequence of Casein kinase I isoform epsilon (Homo sapiens) (P49674 whole entry, looked up, canonical isoform): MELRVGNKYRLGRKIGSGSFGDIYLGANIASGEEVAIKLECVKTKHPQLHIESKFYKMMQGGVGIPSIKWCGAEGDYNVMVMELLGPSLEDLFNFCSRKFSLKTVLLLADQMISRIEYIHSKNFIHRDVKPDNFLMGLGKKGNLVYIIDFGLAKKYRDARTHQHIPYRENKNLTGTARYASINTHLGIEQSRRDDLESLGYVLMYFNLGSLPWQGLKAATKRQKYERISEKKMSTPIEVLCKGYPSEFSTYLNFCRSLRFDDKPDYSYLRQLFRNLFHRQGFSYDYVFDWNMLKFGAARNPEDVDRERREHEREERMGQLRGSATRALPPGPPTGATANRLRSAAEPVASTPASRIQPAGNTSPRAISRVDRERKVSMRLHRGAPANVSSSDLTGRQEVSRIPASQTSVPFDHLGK

`CN1CCN(c2ccc(Nc3nc(N)c(C(=O)c4ccc5c(c4)OCCO5)s3)cc2)CC1` was tested, and the inhibition [1] was under 50%, the inhibition [2] was under 50% and the inhibition [3] was 89%. It also gave an inhibition [4] of under 50%, an inhibition [5] of under 50% and an inhibition [6] of 99%. For the same compound, the inhibition [7] was under 50%, the inhibition [8] was under 50% and the inhibition [9] was under 50%. For the same compound, the inhibition [10] was under 50%, the inhibition [11] was under 50% and the inhibition [12] was under 50%. The inhibition [13] was under 50%, the inhibition [14] was under 50% and the inhibition [15] was under 50%. It also gave an inhibition [16] of 99%, an inhibition [17] of under 50% and an inhibition [18] of under 50%. It also gave an inhibition [19] of 100%, an inhibition [20] of under 50% and an inhibition [21] of under 50%. For the same compound, the inhibition [22] was under 50%, the inhibition [23] was under 50% and the inhibition [24] was under 50%. It also gave an inhibition [25] of under 50%, an inhibition [26] of under 50% and an inhibition [27] of under 50%. For the same compound, the inhibition [28] was under 50%.
